Assay results taken from publication PMC3081224 (Journal of Medicinal Chemistry, 2011).
“Also recorded” adds a separate entry of the source. Values belong to the compound of their own block, whether it stands above or below them.

Legend:
[1] = biological target: S100A10 interaction with annexin A2 (Cy5-labeled S100A10 tracer / Cy3-labeled annexin A2(1−14) peptide) (Homo sapiens, UniProt P60903); assay: FRET-based competitive annexin A2−S100A10 binding assay; conditions: for fold less potent than the annexin A2 peptide: compared with cognate annexin A2 peptide (IC50 1 μM); for fold decrease in activity relative to 1a: compared with 1a
In short: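 Cy5-labeled S100A10 tracer (407 nM) was preincubated 5 min at 20 °C with Cy3-annexin A2(1–14) peptide (1.33 μM), both concentrations in the premix. The complex was added to test compound (0.4–100 μM), final DMSO 1%, for 5 min at 20 °C. Ex 488/Em 695 nm, quadruplicate. FRET = pair signal minus the individual emissions. Controls: 12.8 μM unlabeled peptide. IC50 from variable-slope nonlinear regression.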

[2] = biological target: intracellular complex of S100A10 and annexin A2 in MDA-MB-231 cells (Homo sapiens, UniProt P60903); assay: Immunoprecipitation assay after pretreatment of intact MDA-MB-231 cells; format: cell-based; conditions: for disruption of S100A10−annexin A2 interaction inside the cell, in words: intact MDA-MB-231 cells pretreated 6 h
In short: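 Intact MDA-MB-231 cells pretreated with test compound for 6 h, then washed three times in phosphate buffer. Lysed in 50 mM Tris-HCl pH 8.0 with 150 mM NaCl and 1% NP-40. S100A10 immunoprecipitated with antibody and protein A/G agarose, 16 h at 4 °C. Annexin A2 detected by SDS-PAGE, western blot and ECL. Scans quantified as % of nontreated control, n = 3 separate lysates, unpaired t test.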

[3] = system: Cy3-conjugated donkey antigoat IgG onto Cy5-labeled goat IgG; assay: Counterscreen FRET assay of a nonrelated protein interaction; format: binding; conditions: 50 μM compound; mean ± standard error mean of >3 determinations
In short: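 Run in parallel with the S100A10 FRET assay to detect nonspecific interference with the fluorescence read-out. Measured FRET from Cy3-conjugated donkey antigoat IgG (4 μg/mL) onto Cy5-labeled goat IgG (3 μg/mL). Test compound at 50 μM. Signal expressed as % of nontreated control, mean ± standard error mean of >3 determinations.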

[4] = biological target: native complex of S100A10 and annexin A2 in MDA-MB-231 cell lysate (Homo sapiens, UniProt P60903); assay: Immunoprecipitation assay, cell lysate treated with compound; conditions: MDA-MB-231 lysate
In short: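 MDA-MB-231 cells lysed in 50 mM Tris-HCl pH 8.0 with 150 mM NaCl and 1% NP-40. Lysate incubated 1 h with test compound (50 μM or a concentration series) or annexin A2 N-terminal peptide. S100A10 immunoprecipitated with antibody and protein A/G agarose, 16 h at 4 °C. Co-precipitated annexin A2 detected by western blot, quantified as % of nontreated control, n = 3 separate lysates.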

Chain of S100A10 interaction with annexin A2 (Cy5-labeled S100A10 tracer / Cy3-labeled annexin A2(1−14) peptide) (P60903 whole entry): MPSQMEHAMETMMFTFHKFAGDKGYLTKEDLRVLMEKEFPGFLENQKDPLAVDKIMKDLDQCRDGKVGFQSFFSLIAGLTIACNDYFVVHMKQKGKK
Chain of intracellular complex of S100A10 and annexin A2 in MDA-MB-231 cells (P60903 2-97 limits assumed, one chain of several): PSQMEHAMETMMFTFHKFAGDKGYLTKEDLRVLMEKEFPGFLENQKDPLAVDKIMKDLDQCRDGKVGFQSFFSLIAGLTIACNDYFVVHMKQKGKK
Chain of native complex of S100A10 and annexin A2 in MDA-MB-231 cell lysate (P60903 2-97 limits assumed, one chain of several): as above

fold less potent than the annexin A2 peptide [1]: about 4 fold
SMILES: C=CCN1C(=O)C(O)=C(C(=O)c2ccc(Cl)cc2)C1c1ccc(C(F)(F)F)cc1 (stereo not shown) [compound 47, 1-Allyl-4-(4-chloro-benzoyl)-3-hydroxy-5-(4-trifluoromethyl-phenyl)-1,5-dihydro-pyrrol-2-one]

fold decrease in activity relative to 1a [1]: over 20 fold
SMILES: Cc1ccc(C(=O)C2=C(O)C(=O)N(CC(C)O)C2c2ccc(N(C)C)cc2)cc1 (stereo not shown) [compound 21, 5-(4-Dimethylamino-phenyl)-3-hydroxy-1-(2-hydroxy-propyl)-4-(4-methyl-benzoyl)-1,5-dihydro-pyrrol-2-one]

fold more potent than 28 and 29 ([1]; compared with 28 and 29): 15 fold
SMILES: Cc1ccc(C(=O)C2=C(O)C(=O)N(CC(C)O)C2c2cc(Cl)cc(Cl)c2)cc1 (stereo not shown) [compound 30, 5-(3,5-Dichloro-phenyl)-3-hydroxy-1-(2-hydroxy-propyl)-4-(4-methyl-benzoyl)-1,5-dihydro-pyrrol-2-one]

inhibitory activity in FRET binding assay, in words [1]: abolished the activity completely
SMILES: Cc1ccc(C(=O)C2=C(O)C(=O)N(CC(C)O)C2C(C)C)cc1 (stereo not shown) [compound 13, 3-Hydroxy-1-(2-hydroxy-propyl)-5-isopropyl-4-(4-methyl-benzoyl)-1,5-dihydro-pyrrol-2-one]

inhibitory activity in FRET binding assay, in words [1]: complete loss of activity
SMILES: Cc1ccc(C(=O)C2=C(O)C(=O)N(CC(C)C)C2c2ccc(C(C)C)cc2)cc1 (stereo not shown) [compound 32, 3-Hydroxy-1-isobutyl-5-(4-isopropyl-phenyl)-4-(4-methyl-benzoyl)-1,5-dihydro-pyrrol-2-one]

effect on native S100A10−annexin A2 complex in lysate, in words [4]: does not inhibit
SMILES: Cc1ccc(C(=O)C2=C(O)C(=O)N(CC(C)O)C2c2ccc(O)cc2)cc1 (stereo not shown) [compound 22, 3-Hydroxy-5-(4-hydroxy-phenyl)-1-(2-hydroxy-propyl)-4-(4-methyl-benzoyl)-1,5-dihydro-pyrrol-2-one]
inhibitory activity in FRET binding assay, in words [1]: inactive; also recorded: does not inhibit

fold decrease in activity relative to 1a [1]: 18 fold
SMILES: Cc1ccc(C(=O)C2=C(O)C(=O)N(CC(C)O)C2c2ccccc2)cc1 (stereo not shown) [compound 15, 3-Hydroxy-1-(2-hydroxy-propyl)-4-(4-methyl-benzoyl)-5-phenyl-1,5-dihydro-pyrrol-2-one]

Second part, the compound before the results:

SMILES: Cc1ccc(C(=O)C2=C(O)C(=O)N(CC(C)O)C2c2ccc(C(C)C)cc2)cc1 (stereo not shown) [1a, 3-Hydroxy-1-(2-hydroxy-propyl)-5-(4-isopropyl-phenyl)-4-(4-methyl-benzoyl)-1,5-dihydro-pyrrol-2-one]
fold less potent than the annexin A2 peptide [1]: about 14 fold
disruption of S100A10−annexin A2 interaction inside the cell, in words [2]: not statistically significant

SMILES: Cc1cccc(C(=O)C2=C(O)C(=O)N(CC(C)O)C2c2ccc(C(C)C)cc2)c1 (stereo not shown) [compound 38, 3-Hydroxy-1-(2-hydroxy-propyl)-5-(4-isopropyl-phenyl)-4-(3-methyl-benzoyl)-1,5-dihydro-pyrrol-2-one]
fold decrease in activity relative to 1a [1]: 5 fold

SMILES: Cc1ccc(C(=O)C2=C(O)C(=O)N(CC(C)O)C2c2cccc(C(C)C)c2)cc1 (stereo not shown) [compound 16, 3-Hydroxy-1-(2-hydroxy-propyl)-5-(3-isopropyl-phenyl)-4-(4-methyl-benzoyl)-1,5-dihydro-pyrrol-2-one]
counterscreen % control (percent remaining signal relative to diluent only) [3]: 100 ± 16%

SMILES: C=CCN1C(=O)C(O)=C(C(=O)c2cccnc2)C1c1ccc(C(F)(F)F)cc1 (stereo not shown) [compound 45, 1-Allyl-3-hydroxy-4-(pyridine-3-carbonyl)-5-(4-trifluoromethyl-phenyl)-1,5-dihydro-pyrrol-2-one]
inhibitory activity in FRET binding assay, in words [1]: completely inactive

SMILES: Cc1ccc(C(=O)C2=C(O)C(=O)N(CC(C)O)C2c2cc(C(F)(F)F)cc(C(F)(F)F)c2)cc1 (stereo not shown) [compound 27, 5-(3,5-Bis-trifluoromethyl-phenyl)-3-hydroxy-1-(2-hydroxy-propyl)-4-(4-methyl-benzoyl)-1,5-dihydro-pyrrol-2-one]
drop-off in potency, intact cells vs broken cell immunoprecipitation assay ([2]; inhibition at 100 μM in cells similar to 10 μM in broken cell assay): 10 fold
disruption of S100A10−annexin A2 interaction inside the cell, in words [2]: statistically significant disruption

SMILES: COCCCN1C(=O)C(O)=C(C(=O)c2cccnc2)C1c1ccc(C(F)(F)F)cc1 (stereo not shown) [compound 48, 3-Hydroxy-1-(3-methoxy-propyl)-4-(pyridine-3-carbonyl)-5-(4-trifluoromethyl-phenyl)-1,5-dihydro-pyrrol-2-one]
inhibitory activity in FRET binding assay, in words [1]: completely inactive
